Screening data (PubChem)
Compounds with a hit are over-represented: about 2.2% of the library has one in this group of screens.
MT stabilizer: stabilizes microtubules in HeLa cells; HeLa tubulin immunostaining HCS, 24 h; share of cells brighter than vehicle mean+2SD; % tubulin-high responders, % at 10 µM; 200,000 tested, 0.83% active; AID 2205;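 active means plate Z-score above 3 for both tubulin-high and condensed-nucleus cell shares, with cell loss under 80%, at 10 µM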;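 further: anti alpha tubulin signal scored within the nucleus-defined area of each cell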
Ba/F3 V617F tox: lowers viability of Ba/F3 cells expressing EpoR and JAK2V617F | inhibition, % at 5.6 µM | ATP luminescence | 220,000 tested, 1.1% active;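 active means inhibition above the campaign mean plus 3 SD over all tested compounds, cut at about 24% in these data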;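 further: cytokine-independent growth of Ba/F3 cells driven by EpoR plus mutant JAK2; 0% = DMSO-treated cells and 100% = JAK inhibitor I control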
bCat nuc transl: modulators of beta-catenin nuclear translocation; HeLa beta-catenin nuclear translocation, immunofluorescence imaging; nuclear translocation activity, % at 5 µM; 190,000 tested, 0.3% active; AID 1665;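 active means nuclear translocation activity above 50% at 5 µM, with a well cell count of 50 or more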;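 further: per-cell ratio of nuclear to cytoplasmic median beta-catenin stain intensity; plate controls were DMSO negative control for no effect and GSK-3 inhibitor IX positive control for full effect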
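test system = HeLa cells, endogenous beta-catenin | dosing = single 5 µM dose plus 0.02–20 µM confirmation series | times = compound treatment 24 h, 37°C, 5% CO2 | technique = beta-catenin immunofluorescence imaging with DAPI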
APP 5UTR inh: APP translation inhibition; AID 1285; inhibition, % at 2 µM; 190,000 tested, 0.82% active; SH-SY5Y APP 5'UTR-luciferase reporter, luminescence;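 active means inhibition above a set limit, derived from the sample mean plus 3 SD, cut at about 45% in these data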
IEC-6 tox: counter-screen for KLF5 inhibitors: cytotoxicity in IEC-6 cells; IEC-6 cytotoxicity, luminescence viability; inhibition, % at 5 µM; 290,000 tested, 0.78% active; in the data active means inhibition above about 22%;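 further: 0% = plate median of test compound wells and 100% = cytotoxic reference compound wells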
BaF3 tox: parental Ba/F3 viability inhibition as JAK2V617F counter-screen; CellTiter-Glo ATP luminescence; inhibition, % at 5.6 µM; 220,000 tested, 1.1% active; AID 1486;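 active means inhibition above a per-campaign cutoff, the mean inhibition of all tested compounds plus 3 SD, cut at about 27% in these data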;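 further: 0% = DMSO wells and 100% = JAK Inhibitor I control wells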
BaF3 tox 2: reduces parental Ba/F3 viability, JAK2V617F counter-screen | 580 tested, 31% active | shares compounds with Ba/F3 V617F tox | inhibition, % at 5.6 µM | AID 1520 | CellTiter-Glo luminescence; cells kept alive by added IL-3;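 active means cell growth inhibition above the hit limit set in the earlier mutant JAK2 cell screen, cut at about 27% in these data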;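 further: plate controls were DMSO-treated cells for no effect and JAK Inhibitor I control wells for full effect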
JAK2V617F conf: confirmation: loss of viability in JAK2V617F-dependent Ba/F3 cells. shares compounds with Ba/F3 V617F tox. Ba/F3 EpoR-JAK2V617F viability, CellTiter-Glo luminescence. inhibition, % at 5.6 µM. 580 tested, 66% active;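 active means mean inhibition above the hit cutoff derived in the earlier primary screen, cut at about 25% in these data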;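 further: 0% = DMSO-treated cells and 100% = JAK inhibitor I control wells; higher means lower luminescence from reduced cell ATP and viability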
* = called active by the depositor; . = not tested or not shown.

SMILES | MT stabilizer | Ba/F3 V617F tox | bCat nuc transl | APP 5UTR inh | IEC-6 tox | BaF3 tox | BaF3 tox 2 | JAK2V617F conf
Cc1ccc(Nc2nc(N)nc(CCl)n2)cc1 | . | 34* | 2 | . | -2 | 1 | 0 | 58*
Oc1ccccc1N=Cc1ccc[nH]1 | 4 | -1 | -2 | 15 | 4 | 5 | . | .
O=C(NC(NNc1ccc([N+](=O)[O-])cc1)(C(F)(F)F)C(F)(F)F)c1ccc(Cl)cc1 | 3 | 29* | . | -4 | 8 | 1 | -6 | -3
CCOc1ccc(Nc2nc(N)nc(CCl)n2)cc1 | . | 99* | 2 | . | 100* | 10 | 17 | 99*
CN(Cc1ccccc1)C(=O)COC(=O)c1ccc(Cl)c(N)c1 | 7 | 94* | -2 | -10 | -6 | 11 | -5 | -7
CCCCn1c(-c2cccc3ccccc23)nc2cc3[nH]c(=O)c(C(C)C)nc3cc21 | . | . | . | . | 5 | . | . | .
NC(=O)COc1ccc(/C=N\NC(=O)CC(=O)NCCc2ccccc2)cc1 | . | . | . | . | -5 | . | . | .
Cc1ccc(S(=O)(=O)Oc2ccc3ccc(O)cc3c2)cc1 | . | . | . | . | -4 | . | . | .
Cc1ccccc1CN1C(=O)CSc2ccc(C(=O)N3CCOCC3)cc21 | 38* | 33* | . | 8 | 1 | 12 | -1 | -1
CCN1CCN(CCOc2ccc(Cl)cc2)CC1 | 2 | 2 | 2 | -7 | -4 | 5 | . | .
Fc1ccc(COc2ccc3ccccc3c2CNc2nn[nH]n2)cc1 | 4 | -3 | 9 | -6 | 4 | 2 | . | .
Cc1ccc(CC(=O)NCc2cccnc2)cc1 | 7 | 58* | -2 | 10 | -5 | 7 | -8 | -7
Cc1nc(NC(=O)C2CC2)sc1C(=O)Nc1ccccc1Cl | . | . | . | . | 13 | . | . | .
CN(c1ccccc1)S(=O)(=O)c1cccc(C(=O)NCCc2ccc(O)c(O)c2)c1 | 6 | 32* | -1 | -4 | 12 | 7 | 4 | 67*
Cc1cc(C)c[n+](CC(=O)c2c(C)cc(C)c([N+](=O)[O-])c2C)c1 | . | . | . | . | 0 | . | . | .
CCc1ccc(Nc2ccc(S(=O)(=O)N3CCOCC3)cc2[N+](=O)[O-])cc1 | 6 | 82* | -2 | 0 | -6 | 12 | 3 | 17
COCCn1c(Cc2ccccc2)nnc1SCC(=O)NC1CC1 | . | . | . | . | -9 | . | . | .
Cc1cccn2cc(COc3ccc(-c4ccccc4)cc3)nc12 | 1 | 48* | 4 | -44 | -12 | 25 | 43* | 43*
CCc1cc(C(=O)N2CCCc3ccccc32)sc1C | . | . | . | . | 3 | . | . | .
CCCC1O[C@@H]2CC3C4CCC5=CC(=O)C=C[C@]5(C)C4C(OC(C)=O)C[C@]3(C)[C@]2(C(=O)COC(C)=O)O1 (some centres undefined) | 3 | 25* | -5 | -10 | -11 | 3 | -1 | 28*
Cc1cc(C(=O)NNC(=O)Nc2ccc(Cl)cc2)no1 | . | 4 | 0 | . | 1 | -3 | . | .
COc1ccc([N+](=O)[O-])c(S(=O)(=O)c2ccc(Cl)cc2)n1 | . | 43* | 1 | . | 3 | -7 | 2 | 70*
COC(=O)C1(C)Cc2cc(OC(C)=O)c(OC(C)=O)cc2N1 (centres undefined) | . | 37* | 1 | . | 0 | 17 | 4 | 46*
O=C1C(Nc2ccccc2)=C/C(=N/S(=O)(=O)c2cccs2)c2ccccc21 | 30 | 46* | 0 | -20 | 4 | 1 | 93* | 96*
Cc1cccc(N(C(=O)CNC(=O)c2ccco2)C(C(=O)NC2CCCCC2)c2cccnc2)c1 (centres undefined) | . | . | . | . | -2 | . | . | .
SMILES | MT stabilizer | Ba/F3 V617F tox | bCat nuc transl | APP 5UTR inh | IEC-6 tox | BaF3 tox | BaF3 tox 2 | JAK2V617F conf
Cc1ccccc1OCC(O)Cn1c(=N)n(Cc2ccccc2)c2ccccc21 (centres undefined) | . | 48* | 1 | . | 6 | 17 | 21 | 53*
COc1cccc(-n2nnnc2S(C)(=O)=O)c1 | 1 | 52* | . | 4 | 39* | 2 | 32* | 95*
Cc1ccc(C(C)C)c(OCc2ccc(C(=O)N/N=C/c3ccc(C(=O)O)cc3)cc2)c1 | . | 0 | 0 | . | 7 | 3 | . | .
C=CCn1c(-c2ccc(S(=O)(=O)N3CCOCC3)cc2)csc1=Nc1ccccc1 | 2 | -2 | -1 | -4 | -4 | -1 | . | .
O=C(c1ccccc1)C(CCC(CN1CCOCC1)C(=O)c1ccccc1)CN1CCOCC1 (centres undefined) | 2 | 44* | 0 | 90* | 9 | 4 | 19 | 100*
COc1ccccc1Nc1nc(-c2c(C)nc3ncccn23)cs1 | 15* | 55* | 4 | 3 | 10 | 4 | 33* | 59*
O=C(Nn1c(COc2ccccc2)nc2ccccc2c1=O)C(Cl)(Cl)Cl | . | . | . | . | 7 | . | . | .
CCC1=Nc2cc(C(=O)NCCN3CCOCC3)ccc2Sc2ccccc21 | . | . | . | . | -1 | . | . | .
Cc1nc([N+](=O)[O-])c(Br)n1Cc1ccccc1 | . | 36* | 0 | . | 0 | -7 | -9 | 46*
Nc1nc(N)c2nc(-c3ccccc3)c(N)nc2n1 | 2 | 30* | -5 | -8 | 2 | 11 | 19 | 73*
CCn1c(O)c(N=NC(=O)CNC(=O)c2ccco2)c2ccccc21 | 2 | -3 | -1 | -11 | -2 | 5 | . | .
CCn1c(/C=C/Nc2ccccc2)[n+](CC)c2ccc(Cl)cc21 | 5 | 6 | 0 | 3 | -8 | 12 | . | .
CCCCCCCCCCCCOC(=O)C[N+](C)(C)C | . | 8 | 0 | . | -4 | 12 | . | .
CC(=O)N(C)c1ccc(NC(=S)Nc2cccc3ccccc23)cc1 | 4 | 3 | 1 | -13 | 8 | 4 | . | .
CC(=O)c1ccc(N2CCN(C(=O)C(=O)c3cn(CC(=O)N4CCCCCC4)c4ccccc34)CC2)cc1 | . | . | . | . | 0 | . | . | .
Cn1c(=N)n(CC(O)c2cccc3ccccc23)c2ccccc21 (centres undefined) | 5 | 41* | 0 | -4 | 10 | -7 | -1 | 28*
CC(C)C1C(C#N)=C(N)Oc2n[nH]c(-c3ccc4ccccc4c3)c21 (centres undefined) | 32* | 33* | -7 | 55* | 12 | 10 | 26 | 68*
COc1ccc(CCNC(=O)C(NS(=O)(=O)c2ccc3c(c2)CCN3C(C)=O)C(C)C)cc1OC (centres undefined) | 3 | 65* | 0 | 12 | -3 | 11 | -4 | -2
COc1cccc(C(C(=O)NCC2CCCO2)N(C(=O)Cn2nnc3ccccc32)c2ccccc2C(C)=O)c1OC (centres undefined) | . | . | . | . | -2 | . | . | .
NC(=S)NN=C(Cc1ccccc1)Cc1ccccc1 | 4 | 45* | -6 | -7 | -2 | 21 | 50* | 60*
Nc1ccccc1Nc1cccc(C(F)(F)F)c1 | 2 | 42* | 2 | 7 | -8 | 0 | 40* | 93*
